Experimental data: ChEMBL document CHEMBL1156912, “Subtlety of the structure-affinity and structure-efficacy relationships around a nonpeptide oxytocin receptor agonist” (J Med Chem, 2010)
pEC50, pKi: −log10 of the molar value. The source made the active and inactive calls. No cut-off for these calls is given here.

How the values were obtained:
[1] = molecular target: T1, Vasopressin V1a receptor (Homo sapiens, UniProt P37288); experiment: Activity at human vasopressin V1a receptor expressed in CHO cells assessed as inhibition of agonist-induced inositol phosphate accumulation; format: functional, cell-based
Outline: (§1)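 Human V1a receptor in stably transfected CHO cells, seeded at 80000 cells/well overnight. Cells were preincubated 10 min at 37 °C with ligand (10 fM–100 μM, ≤1% final DMSO), then challenged with 2 nM AVP for 30 min. IP1 was read by IP-One HTRF. K_inact was derived by Cheng–Prusoff-type correction using AVP K_act 1.20 nM. Fixed-concentration lines are % inhibition, n = 2.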
Target sequence in this assay (P37288 whole entry, looked up): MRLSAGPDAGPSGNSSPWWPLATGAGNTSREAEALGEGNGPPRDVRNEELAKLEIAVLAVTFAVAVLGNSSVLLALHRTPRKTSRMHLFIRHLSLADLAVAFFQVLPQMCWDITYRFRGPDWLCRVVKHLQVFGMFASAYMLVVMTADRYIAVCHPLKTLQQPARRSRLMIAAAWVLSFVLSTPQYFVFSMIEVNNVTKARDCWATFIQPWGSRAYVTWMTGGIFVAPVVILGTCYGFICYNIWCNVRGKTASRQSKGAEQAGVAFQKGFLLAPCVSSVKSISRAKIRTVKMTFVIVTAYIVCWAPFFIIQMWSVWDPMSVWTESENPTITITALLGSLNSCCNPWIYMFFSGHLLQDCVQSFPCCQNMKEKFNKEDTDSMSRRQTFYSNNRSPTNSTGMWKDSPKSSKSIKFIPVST

[2] = molecular target: T2, Vasopressin V2 receptor (Homo sapiens, UniProt P30518); experiment: Displacement of [3H]AVP from human vasopressin V2 receptor expressed in CHO cells; format: cell-based; conditions: for pKi: read-out: Ki
T2 sequence (P30518 whole entry): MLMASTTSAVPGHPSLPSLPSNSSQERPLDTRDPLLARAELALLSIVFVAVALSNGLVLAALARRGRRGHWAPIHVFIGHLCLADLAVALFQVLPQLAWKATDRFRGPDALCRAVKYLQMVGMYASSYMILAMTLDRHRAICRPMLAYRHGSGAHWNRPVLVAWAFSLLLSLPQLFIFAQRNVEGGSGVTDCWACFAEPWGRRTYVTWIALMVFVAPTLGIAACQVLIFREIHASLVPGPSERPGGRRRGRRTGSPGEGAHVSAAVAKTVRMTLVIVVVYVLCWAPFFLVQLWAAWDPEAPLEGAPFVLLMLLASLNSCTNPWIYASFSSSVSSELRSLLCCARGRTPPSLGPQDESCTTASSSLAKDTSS
Outline: (§2)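 Membranes came from CHO cells stably expressing the human receptor; OT-R and V1a-R cells were treated overnight with 5 mM butyrate. Membrane protein was 10–15 μg (OT, V1a) or 5 μg (V2), incubated 30 min at 30 °C in 50 mM Tris-HCl, 5 mM MgCl2, 1 mg/mL BSA, pH 7.4, with 1–2 nM [3H]AVP and competitor 0.1 pM–100 μM. Nonspecific binding: 10 μM AVP. Filtration, then Ki via Cheng–Prusoff. Mean ± SEM of ≥3 experiments in triplicate.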

[3] = molecular target: T2, Vasopressin V2 receptor; experiment: Activity at human vasopressin V2 receptor expressed in CHO cells assessed as cAMP accumulation at 1 uM; format: functional, cell-based
Outline: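 V2-R agonism in CHO cells at 1000 cells/well, stimulated 30 min at 37 °C in D-MEM containing 0.1 mM Ro-20-1724 and 1 mg/mL BSA. cAMP was read by cAMP dynamic 2 HTRF. K_act from the sigmoidal fit. Emax is % of the 0.1 μM AVP response. Single-concentration values are % of AVP maximum.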

[4] = molecular target: T3, Oxytocin receptor (Homo sapiens) (UniProt P30559); experiment: Activity at human oxytocin receptor expressed in CHO cells assessed as inhibition of agonist-induced inositol phosphate accumulation at 10 uM; format: functional, cell-based
T3 sequence (whole entry): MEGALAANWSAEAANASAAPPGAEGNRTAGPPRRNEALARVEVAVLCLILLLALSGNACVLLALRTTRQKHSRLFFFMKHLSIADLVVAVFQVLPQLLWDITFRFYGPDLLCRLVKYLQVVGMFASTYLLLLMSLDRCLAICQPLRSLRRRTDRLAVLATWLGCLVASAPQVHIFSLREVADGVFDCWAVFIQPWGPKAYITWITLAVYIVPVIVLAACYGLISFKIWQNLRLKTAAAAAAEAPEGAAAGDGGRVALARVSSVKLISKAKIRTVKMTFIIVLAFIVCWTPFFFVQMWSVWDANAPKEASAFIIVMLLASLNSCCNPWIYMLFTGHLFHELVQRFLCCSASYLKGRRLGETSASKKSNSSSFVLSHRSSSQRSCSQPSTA

[5] = molecular target: T3, Oxytocin receptor (Homo sapiens); experiment: Activity at human oxytocin receptor expressed in CHO cells assessed as inhibition of agonist-induced inositol phosphate accumulation at 1 uM; format: functional, cell-based; design: scale not given: the % may be the effect or the level left
[6] = molecular target: T1, Vasopressin V1a receptor; experiment: Displacement of [3H]AVP from human vasopressin V1a receptor expressed in CHO cells; format: cell-based; conditions: for pKi: read-out: Ki; outline: as §2
Target sequence in this assay (P37288 whole entry): as the sequence (P37288 whole entry, looked up) above

[7] = molecular target: T4, Oxytocin receptor (Homo sapiens, UniProt P30559); experiment: Displacement of [3H]AVP from human oxytocin receptor expressed in CHO cells; format: cell-based; conditions: for pKi: read-out: Ki; outline: as §2
T4 sequence (P30559 whole entry): T3 sequence (whole entry)

[8] = molecular target: T1, Vasopressin V1a receptor; experiment: Activity at human vasopressin V1a receptor expressed in CHO cells assessed as inositol phosphate accumulation at 1 uM; format: functional, cell-based
Outline: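 Human V1a-expressing CHO cells, 80000 cells/well, exposed to ligand for 30 min at 37 °C. IP1 was measured by HTRF IP-One. EC50 (K_act) from the dose–response curve. Emax is relative to the 1 μM AVP maximum. Weak responses are reported as % of AVP maximum at 1 μM ligand.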
Target sequence in this assay (P37288 whole entry, looked up): as above

[9] = molecular target: T3, Oxytocin receptor (Homo sapiens); experiment: Activity at human oxytocin receptor expressed in CHO cells assessed as inhibition of agonist-induced inositol phosphate accumulation; format: functional, cell-based
[10] = molecular target: T4, Oxytocin receptor; experiment: Activity at human oxytocin receptor expressed in CHO cells by NFAT-luciferase gene reporter assay; format: cell-based
[11] = molecular target: T2, Vasopressin V2 receptor; experiment: Activity at human vasopressin V2 receptor expressed in CHO cells assessed as inhibition of agonist-induced cAMP accumulation; format: functional, cell-based
[12] = molecular target: T2, Vasopressin V2 receptor; experiment: Activity at human vasopressin V2 receptor expressed in CHO cells by cAMP dynamic 2 assay
[13] = molecular target: T3, Oxytocin receptor (Homo sapiens); experiment: Activity at human oxytocin receptor expressed in CHO cells assessed as inositol phosphate accumulation at 1 uM; format: functional, cell-based
Outline: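 Agonist mode on CHO cells stably expressing human OT receptor: 30 min at 37 °C with ligand, 10 fM–100 μM, ≤1% final DMSO. IP1 accumulation was read by IP-One HTRF, ΔF from the 665/620 ratio. K_act is the EC50 from the sigmoidal fit. Emax is % of the 1 μM OT maximal response. Single-concentration lines are % of OT maximum, n = 2. Mean of ≥3 experiments in triplicate.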

[14] = molecular target: T1, Vasopressin V1a receptor; experiment: Activity at human vasopressin V1a receptor expressed in CHO cells by NFAT-luciferase gene reporter assay; format: cell-based
Target sequence in this assay (P37288 whole entry): as the sequence (P37288 whole entry, looked up) above

[15] = molecular target: T2, Vasopressin V2 receptor; experiment: Activity at human vasopressin V2 receptor expressed in CHO cells assessed as inhibition of agonist-induced cAMP accumulation at 1 uM; format: functional, cell-based
[16] = molecular target: T1, Vasopressin V1a receptor; experiment: Activity at human vasopressin V1a receptor expressed in CHO cells assessed as inhibition of agonist-induced inositol phosphate accumulation at 1 uM; format: functional, cell-based; design: scale not given: the % may be the effect or the level left; outline: as §1
Target sequence in this assay (P37288 whole entry, looked up): as above

[17] = molecular target: T3, Oxytocin receptor (Homo sapiens); experiment: Activity at human oxytocin receptor expressed in CHO cells assessed as inositol phosphate accumulation up to 10 uM; format: functional, cell-based
Outline: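 CHO cells stably expressing human OT receptor, seeded 80000 cells/well overnight at 37 °C. Ligands 10 fM to 100 μM (≤1% DMSO) in IP-One stimulation buffer, 30 min at 37 °C with 5% CO₂. IP₁ read by HTRF at 665/620 nm. EC50 (K_act) from sigmoidal curves; Emax as % of 1 μM OT maximum. Triplicate wells, ≥3 experiments.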

SMILES | Kinact [1] | pKi [2] | Emax [3] | Activity [4] | Activity [5] | pKi [6] | pKi [7] | Activity [8] | Kinact [9] | Kinact [11] | Activity [3] | pEC50 [10] | pEC50 [12] | Activity [13] | pEC50 [14] | Activity [16] | also measured
Cc1cc(C(=O)N2Cc3cnn(C)c3Nc3ccccc32)ccc1CNC(=O)N(C)C | 134 nM | < 6.00 | 16% | inactive | 30% | 6.77 | < 5.30 | inactive |  |  |  |  |  |  |  |  | 
O=C(Nc1ccc(C(=O)N2CCCCc3ccccc32)cc1)c1ccccc1-c1ccccc1 | 63 nM | 9.24 |  |  |  | 8.56 | 6.96 | inactive | 171 nM | 0.096 nM | inactive | 7.20 | 8.12 | inactive | 7.85 |  | 
COc1cc(OC2CCN(C(C)=O)CC2)ccc1C(=O)N1CCC(N2C(=O)OCc3ccccc32)CC1 |  |  |  |  |  |  |  | inactive |  | inactive | inactive | 8.34 | 4.43 | inactive | 5.49 | 18% | Ki ([2]; cho): Not Active; Ki ([6]; cho): Not Active; Ki ([7]; cho): Not Active
Cc1cc(C(=O)N2Cc3cnn(C)c3Nc3ccccc32)ccc1NC(=O)c1ccccc1-c1ccccc1 | 412 nM | 8.19 |  |  |  | 7.43 | 6.95 | inactive | 557 nM | 1.1 nM | inactive |  |  |  |  |  | Activity [17]: inactive

Continued, in another order:

Kinact [1] | pKi [2] | Emax [3] | Activity [4] | Activity [5] | pKi [6] | pKi [7] | Activity [8] | Kinact [9] | Kinact [11] | Activity [3] | SMILES | pEC50 [10] | pEC50 [12] | Activity [13] | pEC50 [14] | Activity [16] | also measured
187 nM | < 6.00 | 20% | inactive | 37% | 6.78 | < 6.00 | inactive |  |  |  | Cc1cc(C(=O)N2Cc3cnn(C)c3Nc3ccccc32)ccc1CNC(=O)N1CCCC1 |  |  |  |  |  | Kinact [15]: inactive
 |  |  | inactive | inactive | < 5.30 | < 5.30 | inactive |  |  |  | CC(=O)NCc1ccc(C(=O)N2Cc3cnn(C)c3Nc3ccccc32)cc1C |  |  |  |  | 27% | 
